Compounds with a hit are over-represented: about 3.5% of the library has one in this group of screens.
PglD DTNB – inhibitors of Campylobacter jejuni PglD acetyltransferase | purified PglD enzyme, DTNB colorimetric CoA detection | inhibition, % at 12.5 µM | hit rate 0.098% among 360,000 | AID 602405; in the data active = inhibition above about 16%, passing the limit was not always enough
rRNA inh HTS – selective bacterial rRNA inhibition in E. coli. hit rate 1.6% among 350,000. E. coli WT GFP vs humanized-ribosome RFP mutants, fluorescence, 24 h; stronger effect = lower value; DMSO median 0, no signal -100. GFP signal change (wild-type ribosome), % (concentration not given with the values);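 active = significant combined selectivity score with lowered wild-type GFP, culture density cut under 30%, mutant RFP and density less affected; inactive = any of these conditions unmet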
FN deposit inh – fibronectin deposition inhibition. AH1F fibroblasts, Alexa488-fibronectin deposition fluorescence, overnight. inhibition, % at 12.6 µM. hit rate 0.086% among 350,000. AID 743247;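 active = mean inhibition across replicates of 30% or more, regardless of how many single replicates reach that level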;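 note: positive control wells lacked labelled fibronectin entirely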
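Measured by – fluorescence 485/525 nm · System – AH1F fibroblast monolayer, labelled fibronectin deposition · Amount – 10000 cells per well · Buffer or medium – serum-reduced DMEM (2% serum) · Doses – single dose, pinned · Also added – fluorescent fibronectin at 24 nM final · Schedule – 1 h cell attachment, overnight exposure to compound and label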
Env fusion inh – inhibitors of HIV Env-mediated cell fusion; inhibition, % at 12.3 µM; HeLa-JRFL Env/CEM21 cell fusion, luciferase; hit rate 1.1% among 360,000; AID 651610;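 active = mean replicate inhibition score of at least 50 and every replicate individually at or above 50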;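 note: 0% = plate neutral controls and 100% = maraviroc near 300 nM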
PGC1a acetyl inh – lowers PGC1a acetylation signal in U2OS cells; inhibition, % at 15.6 µM; AlphaScreen anti-acetyl-lysine; with virally co-expressed GCN5 acetyltransferase; hit rate 0.17% among 350,000;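 active = every replicate shows inhibition of at least 40%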;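 note: 0% = neutral control wells and 100% = positive control wells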
DENV2 CPE – DENV2-induced cell death inhibition; CPE inhibition, % at 9.99 µM; DENV2-infected cells, cytopathic effect rescue, plate reader; hit rate 1.7% among 350,000; in the data active = CPE inhibition above about 20%, passing the limit was not always enough; tested in BHK-21 cells;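 note: 0% = median of neutral control wells and 100% = median of positive control wells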
Starred values were filed as active, the others as inactive; . = no result shown; [ ] = another dose, or the depositor's remark.

SMILES	PglD DTNB	rRNA inh HTS	FN deposit inh	Env fusion inh	PGC1a acetyl inh	DENV2 CPE
Cc1noc(C)c1S(=O)(=O)Nc1ccc2c(c1)C(=O)N([C@@H](C)CO)C[C@H](C)[C@H](CN(C)Cc1ccc(Cl)c(Cl)c1)OCCCC[C@@H](C)O2	-4	1	.	-6[16.7 µM]	-10	-1
C[C@@H]1CCCCO[C@@H](CN(C)C(=O)c2ccccc2)[C@H](C)CN([C@H](C)CO)C(=O)c2cc(NC(=O)CCC(F)(F)F)ccc2O1	-3	1	-1	1[16.7 µM]	3	3
O=C(c1cnc(N2CCN(c3ncccn3)CC2)c2ccccc12)N1CCN(c2ncccn2)CC1	6	.	-5	5	-2	.
Cc1nc2c(C)cccn2c1/C(O)=C1\C(=O)C(=O)N(CCN(C)C)C1c1cccs1 (stereo not given)	2	-26*	-5	1	1	1
Cn1c(=O)n(Cc2ccc(Br)cc2)c2ccccc21	.	-48*	.	2	.	-5
Cc1cccc(-c2nc(CSCC(=O)N3CCN(c4ccccn4)CC3)c(C)o2)c1	5	.	1	89*	10	.
C[C@@H]1CCCCO[C@H](CN(C)C(=O)c2ccncc2)[C@@H](C)CN([C@@H](C)CO)C(=O)c2cc(NC(=O)NC3CCCCC3)ccc2O1	0	1	.	-1[16.7 µM]	5	1
COc1ccc(/C=N/Nc2nc(NCc3ccco3)nc(Nc3ccc(OC)cc3)n2)cc1	4	-6	14	-32	2	8
CCN1C(=O)[C@@H]2[C@@H](c3ccc(-c4ccc(Cl)c(Cl)c4)cc3)N3CCCC[C@@]3(C(=O)OC)[C@@H]2C1=O	-3	13	-15	63*	2	-12
O=C([C@@H]1[C@@H](CO)[C@@H]2Cn3c(ccc(-c4ccccc4)c3=O)[C@@H]2N1Cc1cocn1)N1CCCCC1	10	1	.	.	.	-9
COc1ccc(OC)c(-c2csc(NC(=O)COC(=O)C3(C)CC3(Cl)Cl)n2)c1 (stereo not given)	-2	-21*	2	-11	.	9
CCCNC(=O)Nc1ccc2c(c1)C(=O)N(C)[C@@H]1CC[C@@H](CC(=O)NC)O[C@@H]1CO2	-1	-2	.	-5[16.7 µM]	6	6
Cc1cccc(OCCn2c(=O)sc3ccccc32)c1	-4	.	.	.	-7	.
O=C(Nc1cccnc1)c1ccc(CN2CCc3ccccc3C2)cc1	2	.	-1	54*	20	.
CC(C)c1cc(C(C)C)c(S(=O)(=O)N2CCNCC2)c(C(C)C)c1	6	-44*	-19	-13	-25	0
C[C@@H]1CN([C@@H](C)CO)C(=O)c2cc(N(C)C)ccc2O[C@@H]1CN(C)Cc1ccc(C(F)(F)F)cc1	-2	-2	-19	18[16.7 µM]	-13	4
Cc1cccc(S(=O)(=O)N2[C@@H]3c4cccc(=O)n4C[C@H]2[C@H](CO)[C@H]3C(=O)N(C)C)c1	-1	2	9	5[16.7 µM]	.	-4
CCOc1cc(/C=N/NC(=O)C(=O)NC2CC2)cc(Br)c1O	-9	8	-6	-12	-6	47*
COCC#Cc1ccc([C@@H]2[C@@H](CO)N3CCCCN(C(=O)COC)C[C@H]23)cc1	2	2	.	.	1	34*
O=C(Nc1ccccc1)N[C@@H]1CC[C@@H](CCNS(=O)(=O)c2ccccc2F)O[C@@H]1CO	1	0	.	-9[16.7 µM]	-5	8
Nc1nnc(CC(=O)N/N=C/c2ccccc2OCc2ccc(F)cc2)s1	-6	-6	10	13	61*	4
O=C(CSC(=S)N1CCCCC1)Nc1ncc2c(n1)CC(c1ccco1)CC2=O (stereo not given)	0	-6	-1	15	-18	11
Cc1ccc(NC(=O)c2ccc(Cl)c(NC(=O)c3cccs3)c2)cc1	2	-37*	8	-10	-7	-3
COc1ccc(N(CC(=O)Nc2ccc(F)c(F)c2)S(=O)(=O)c2c(C)n[nH]c2C)cc1	-5	-26*	-4	-4	2	-4

Source: PubChem BioAssay (Broad Institute)
